Compound activity as filed in PubChem.
A selection: hits, their analogues and other compounds. The true share with any hit is near 0.58%.
MMP13 inh = blocks human MMP13 activity; P45452; MMP-13 fTHP FRET cleavage, Mca fluorescence; inhibition, % at 4 µM; 0.07% of 65,000 active;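 active = inhibition above the mean of compound-free control plate wells plus 3 SD, cut at about 14% in these data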;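 also: 0% = DMSO wells and 100% = wells with reference MMP-13 inhibitor after basal subtraction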
C1s inh = human complement C1s inhibition | 0.16% of 62,000 active | P09871 | mean inhibition % of two 10-compound mixtures (active compounds read high), % at 5 µM (by protocol) | AID 538 | purified C1s, fluorogenic AMC substrate, pooled mixtures;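 active = inhibition above 20% in each of the two 10-compound mixture wells holding the compound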;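 also: 0% = enzyme wells lacking compound mixture and 100% = no-enzyme blank wells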
FXIa mix inh = blocks human factor XIa in pooled compound mixtures; purified FXIa, fluorogenic substrate; inhibition, % at 5 µM; 0.19% of 62,000 active;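 also: each value is inhibition by a whole ten-compound pool holding the compound; 0% = enzyme with no mixture and 100% = wells lacking enzyme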
AP complement = alternative pathway complement inhibition, orthogonal assay; Human serum alternative complement pathway, LPS-coated ELISA, C3 deposition; tested in compound mixtures; inhibition, % at 5 µM; 0.08% of 62,000 active; AID 1235;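 active = inhibition above 30% in each of the two pooled mixtures holding the compound, so the lower value exceeds 30%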;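 also: 0% = serum in Mg-EGTA without compound and 100% = EDTA serum blank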
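Assay system: Human serum alternative complement pathway, C3 deposition on LPS-coated wells | Incubation: 1 h serum-compound exposure at 37 °C | Doses: 5 µM per compound in ten-compound mixtures | Read-out: Percent inhibition | Technique: ELISA with HRP anti-human C3 antibody, TMB substrate, absorbance 450 nm | Replication: Two pool placements per compound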
FXIIa mix inh = factor XIIa (human) inhibition, mixture screen. P00748. purified FXIIa, fluorogenic substrate, pooled mixtures. inhibition, % at 5 µM. 0.2% of 62,000 active;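 also: 0% = enzyme without compound and 100% = no enzyme blank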
Target sequence (P00748 20-372 limits assumed): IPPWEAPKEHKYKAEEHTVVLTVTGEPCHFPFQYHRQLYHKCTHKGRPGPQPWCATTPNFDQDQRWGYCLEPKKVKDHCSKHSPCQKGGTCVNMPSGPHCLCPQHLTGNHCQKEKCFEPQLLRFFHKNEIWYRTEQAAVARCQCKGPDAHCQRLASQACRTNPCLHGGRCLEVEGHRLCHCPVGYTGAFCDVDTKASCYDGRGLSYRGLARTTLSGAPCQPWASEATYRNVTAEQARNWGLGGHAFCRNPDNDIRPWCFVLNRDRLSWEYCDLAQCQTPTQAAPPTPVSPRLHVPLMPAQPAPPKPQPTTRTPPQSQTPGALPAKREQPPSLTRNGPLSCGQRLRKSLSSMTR
Target sequence (P00748 373-615 limits assumed): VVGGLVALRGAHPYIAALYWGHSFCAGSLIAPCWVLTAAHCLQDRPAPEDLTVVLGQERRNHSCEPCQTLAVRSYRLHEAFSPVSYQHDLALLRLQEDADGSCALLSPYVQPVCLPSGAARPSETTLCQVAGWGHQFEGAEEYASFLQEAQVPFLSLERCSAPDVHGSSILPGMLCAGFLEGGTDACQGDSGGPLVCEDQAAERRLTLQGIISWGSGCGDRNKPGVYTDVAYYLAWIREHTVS
Cathepsin G inh = blocks human cathepsin G enzyme activity; P08311; purified enzyme, AMC-tetrapeptide fluorescence, pooled mixtures; inhibition, % at 5 µM (by protocol); 0.2% of 62,000 active;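 active = inhibition above 20% in each of the two mixture wells holding the compound; inactive = inhibition of 20% or less in either well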;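 also: 0% = enzyme control without mixture and 100% = blank lacking enzyme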
An asterisk follows results filed as active; x = not tested or not shown. Rule as the data show it, unless noted: active = inhibition above about 20% (passing the limit was not always enough); inactive = the rest.

SMILES | MMP13 inh | C1s inh | FXIa mix inh | AP complement | FXIIa mix inh | Cathepsin G inh
COc1ccccc1NC(=O)CSc1nnc(-c2ccccn2)n1Cc1ccco1 | 3 | 28 | 50* | 7 | 3 | 31*
CCOc1cc2[nH]c(=S)n(CC3CCCO3)c(=O)c2cc1OCC (configuration not stated) | 4 | 22* | 8 | 7 | 20 | 14
C=CCn1c(COc2ccc(Cl)cc2)nnc1SCC(=O)N1CC(=O)Nc2ccccc21 | -9 | 1 | 5 | 13 | -2 | 14
O=c1cc(-c2ccccc2)nc2nc(-c3ccccc3)[nH]n12 | -8 | 44* | 6 | 1 | 11 | 10
COC(=O)Cn1cnc2c(nnn2-c2cccc(Cl)c2)c1=O | -2 | -32 | -3 | 17 | 7 | 6
CCn1c(SCC(=O)N2CCCc3ccccc32)nnc1-c1cccs1 | 4 | 0 | 9 | 14 | -17 | 3
COc1ccc(C2C=C(c3ccccc3)Nc3nc(CCCO)nn32)cc1 (configuration not stated) | -371 | -26 | 41* | 2 | 9 | 10
Cc1cnc(C(=O)Nc2ccccc2-c2ccc(C)o2)cn1 | 6 | -16 | -2 | 1 | 5 | 28*
Cc1ccc(C(=O)NCCn2cc(SCC(=O)Nc3cc(C)on3)c3ccccc32)cc1 | 0 | 12 | 4 | 32* | 1 | 33
O=C(c1csc2c1CCCC2)n1cccn1 | 1 | 52* | 45* | 6 | 11 | 48*
Cc1csc(NC(=O)c2ccco2)n1 | -18 | 22* | 9 | 15 | -20 | 13
NC(=O)c1ccccc1NC(=O)CN1CCOCC1 | -1 | 0 | 20* | 3 | 11 | 8
Cc1ccc(SCCCCN2C(=O)NC(C)(C)C2=O)cc1 | 3 | 5 | 7 | 9 | 6 | 4
CCOC(=O)c1sc(N)c(C#N)c1COC(=O)CNC(=O)c1ccccc1 | -2 | 8 | 4 | 13 | 12 | 5
COc1cc(Cl)ccc1NC(=O)COc1ccccc1C(=O)N1CCN(c2ccc(O)cc2)CC1 | 3 | 6 | 3 | -2 | 9 | 3
CCOn1c(=O)c(-c2cc3ccccc3o2)[n+]([O-])c2ccccc21 | 6 | 3 | 24* | 5 | -13 | 6
COc1ccc2[nH]c(=O)c(CN(Cc3nnnn3Cc3ccc(F)cc3)CC3CCCO3)cc2c1 (configuration not stated) | -22 | -20 | 6 | -27 | 21* | -5
CCCCC(=O)Nc1ccc(NC(=O)c2cccnc2)cn1 | 2 | 21* | 6 | -8 | -15 | 9
O=C(O)CCCC(=O)Nc1ccccc1C(=O)O | -2 | 49* | 7 | 7 | 1 | 10
O=c1oc(-c2cccc(S(=O)(=O)N3CCOCC3)c2)nc2ccccc12 | 5 | 17 | 4 | 11 | 2 | 49*
O=c1oc(-c2cccnc2)nc2ccccc12 | 2 | 15 | 3 | 8 | 2 | 56*
COc1ccccc1-c1c(C#N)c(SCC(=O)N2CCCC2)nc(C)c1C(N)=O | 3 | 11 | 7 | 10 | -18 | 25*
Cc1ccc(S(=O)(=O)Nc2nc3ccc(S(=O)(=O)N4CCCC4)cc3s2)cc1 | 0 | -7 | 4 | 0 | 6 | -4
CC(C)CCNC(=O)CN(Cc1ccc2c(c1)OCO2)C(=O)Cn1nnc(-c2cccs2)n1 | 2 | -15 | 1 | -6 | 1 | -8
CCOC(=O)COn1c(=O)c(-c2ccco2)[n+]([O-])c2ccccc21 | -10 | x | x | x | x | x
SMILES | MMP13 inh | C1s inh | FXIa mix inh | AP complement | FXIIa mix inh | Cathepsin G inh
COC(=O)c1cccc(NC(=O)Cn2cnc3c2c(=O)n(C)c(=O)n3C)c1 | 15* | -30 | 0 | -22 | 6 | -10
CCCCCn1c(SCc2cccc(C)c2)nc2c1c(=O)[nH]c(=O)n2C | 1 | -49 | -8 | 21 | 2 | 0
CCC(=O)Nc1ccc(C(=O)n2ccc(C)n2)cc1 | -4 | -13 | 12 | 35* | 2 | 9
COc1ccc(S(=O)(=O)N2CCCC(C(=O)O)C2)cc1 (configuration not stated) | x | -5 | 4 | 12 | -13 | -3
CCn1c(SCC(=O)N2CCOCC2)nnc1-c1cccs1 | 10 | -1 | 21* | -13 | -4 | 2
CCS(=O)(=O)N1CCC(C(=O)NCc2ccc(F)cc2)CC1 | -18 | 11 | 1 | 17 | -2 | 3
CCOC(=O)/C(C(C)=O)=C1\OC(=O)c2ccccc21 | 3 | 16 | 4 | 16 | -10 | 15
Cc1cc(NC(=O)c2noc3c2CCc2ccccc2-3)n(-c2ccccc2)n1 | 3 | 14 | 17 | 11 | 11 | 59*
COc1ccc(OC)c(N2C(=O)CC(C(C)c3ccccc3)C2=O)c1 (configuration not stated) | 5 | -1 | 5 | -5 | -14 | -2
CCOC(=O)C1CCN(C(=O)Nc2ccc(Cl)cc2Cl)CC1 | 5 | 14 | -1 | 18 | 1 | 9
COC(=O)C1=CNC=C(C(=O)OC)C1c1ccc(C(=O)OC)cc1 | -109 | -48 | -8 | 15 | 8 | -11
CCN=C1SCC(=O)N1c1ccc(OC)cc1 | 4 | -2 | 1 | 12 | 5 | 5
O=C(NCc1ccc2c(c1)OCO2)c1cccc(N2CCCC2=O)c1 | 3 | 15 | 5 | 20 | 27* | 11
CCOC(=O)C(C)n1cnc2sc3c(c2c1=O)CCC3 (configuration not stated) | 2 | 6 | 1 | 8 | 6 | 7
CC(=O)C1=C(C)NC(SCC(=O)c2ccccc2)=C(C#N)C1CC(C)C (configuration not stated) | -11 | -20 | 7 | -2 | 1 | 3
CCOC(=O)C(C)On1c(SC(C)C(=O)OCC)nc2ccccc2c1=O (configuration not stated) | 2 | -7 | 12 | -3 | 49* | 1
COc1ccccc1CN1CCN(C(CC(C)C)c2nnnn2Cc2cccs2)CC1 (configuration not stated) | 0 | -31 | 2 | 22 | 1 | 8
COc1ccc(CC(=O)OCc2cc3ccc(C)cc3[nH]c2=O)cc1 | -1 | -2 | 8 | 10 | 1 | 0
CCOC(=O)Cn1cnc2sc3c(c2c1=O)CCC3 | 2 | -6 | 2 | -3 | 57* | -8
Cc1cc(C)n(CCc2nc3c4ccccc4nc(SCc4ccc(C#N)cc4)n3n2)n1 | 2 | 11 | 6 | 12 | 26* | 7
Cc1cc(C)nc(N2CCCC(C(=O)NCCC3=CCCCC3)C2)n1 (configuration not stated) | -1 | -14 | -3 | 0 | 5 | 26
CC(Sc1nnnn1-c1ccccc1)C(=O)Nc1ccc(Cl)cn1 (configuration not stated) | -3 | 5 | 15 | -5 | 6 | 4
Cc1cc(NC(=O)CSc2cn(CCNC(=O)c3ccccc3)c3ccccc23)no1 | 2 | -2 | 7 | 13 | 7 | -2
COc1cc2[nH]c(=S)n(CC3CCCO3)c(=O)c2cc1OC (configuration not stated) | 10 | -2 | 5 | -1 | 4 | -5
C=CCNC(=O)c1ccc(Cl)cc1Cl | 4 | 14 | 25* | 7 | -21 | 14
